Converted amounts (≈) assume the structure as drawn. The source made the active and inactive calls. Residues, ends and D or L forms follow the SMILES beside them. *: point of attachment. Boc = CC(C)(C)OC(=O)*; NHBn = c1ccc(CN*)cc1
Experiments:
[1] = Selectivity index, ratio of cytotoxicity against pig LLC-PK1 cells to IC50 for Cryptococcus neoformans ATCC 90113; assay type: toxicity, cell-based; conditions: read-out: Selectivity Index
[2] = Selectivity index, ratio of cytotoxicity against african green monkey Vero cells to IC50 for Cryptococcus neoformans ATCC 90113; assay type: toxicity, cell-based; conditions: read-out: Selectivity Index
[3] = Selectivity index, ratio of cytotoxicity against human SKOV3 cells to IC50 for Cryptococcus neoformans ATCC 90113; assay type: toxicity, cell-based, SK-OV-3; conditions: read-out: Selectivity Index
[4] = Selectivity index, ratio of cytotoxicity against human BT549 cells to IC50 for Cryptococcus neoformans ATCC 90113; assay type: toxicity, cell-based, BT-549; conditions: read-out: Selectivity Index
[5] = Selectivity index, ratio of cytotoxicity against human KB cells to IC50 for Cryptococcus neoformans ATCC 90113; assay type: toxicity, cell-based; conditions: read-out: Selectivity Index
[6] = Selectivity index, ratio of cytotoxicity against human SK-MEL cells to IC50 for Cryptococcus neoformans ATCC 90113; assay type: toxicity, cell-based; conditions: read-out: Selectivity Index
LLC-PK1 = test: Cytotoxicity against pig LLC-PK1 cells assessed as cell viability after 48 hrs by neutral red uptake assay; assay type: cell-based, Sus scrofa; conditions: llc-pk1, 48 h
Outline: (§1)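 Neutral red uptake assay on human cancer lines (SK-MEL, KB, BT-549, SK-OV-3) and noncancerous mammalian cells (VERO, LLC-PK1). Highest tested concentration was 10 µg/mL.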

Vero = test: Cytotoxicity against african green monkey Vero cells assessed as cell viability after 48 hrs by neutral red uptake assay; assay type: cell-based; conditions: chlorocebus sabaeus; outline: as §1
SK-OV-3 = test: Cytotoxicity against human SKOV3 cells assessed as cell viability after 48 hrs by neutral red uptake assay; assay type: cell-based; conditions: sk-ov-3, 48 h; outline: as §1
KB = test: Cytotoxicity against human KB cells assessed as cell viability after 48 hrs by neutral red uptake assay; assay type: cell-based; outline: as §1
BT-549 = test: Cytotoxicity against human BT549 cells assessed as cell viability after 48 hrs by neutral red uptake assay; assay type: cell-based; conditions: bt-549, 48 h; outline: as §1
SK-MEL = test: Cytotoxicity against human SK-MEL cells assessed as cell viability after 48 hrs by neutral red uptake assay; assay type: cell-based; outline: as §1
Escherichia coli = test: Antibacterial activity against Escherichia coli ATCC 35218 assessed as growth inhibition after 16-20 hrs by CLSI method; assay type: functional, organism-based
Aspergillus fumigatus = test: Antifungal activity against Aspergillus fumigatus assessed as growth inhibition; assay type: functional, organism-based
Pichia kudriavzevii = test: Antifungal activity against Candida krusei assessed as growth inhibition; assay type: functional, organism-based
Nakaseomyces glabratus = test: Antifungal activity against Candida glabrata assessed as growth inhibition; assay type: functional, organism-based
Candida albicans = test: Antifungal activity against Candida albicans assessed as growth inhibition; assay type: functional, organism-based
Cryptococcus neoformans = test: Antifungal activity against Cryptococcus neoformans ATCC 90113 assessed as growth inhibition after 70-74 hrs by CLSI method; assay type: functional, organism-based
Staphylococcus aureus [7] = test: Antibacterial activity against methicillin-resistant Staphylococcus aureus ATCC 33591 assessed as growth inhibition after 16-20 hrs by CLSI method; assay type: functional, organism-based
Staphylococcus aureus [8] = test: Antibacterial activity against Staphylococcus aureus ATCC 29213 assessed as growth inhibition after 16-20 hrs by CLSI method; assay type: functional, organism-based
[9] = Cryptococcus neoformans, ATCC 90113
[10] = Cryptococcus neoformans, ATCC 90113, read-out: IC50

SMILES	selectivity ratio [1]	selectivity ratio [2]	selectivity ratio [3]	selectivity ratio [4]	selectivity ratio [5]	Activity (LLC-PK1)	Activity (Vero)	Activity (SK-OV-3)	Activity (KB)	Activity (BT-549)	Activity (SK-MEL)	growth inhibition (GI) (Escherichia coli)	growth inhibition (GI) (Aspergillus fumigatus)	growth inhibition (GI) (Pichia kudriavzevii)	growth inhibition (GI) (Nakaseomyces glabratus)	growth inhibition (GI) (Candida albicans)	IC50 (Cryptococcus neoformans; [10])	IC50 (Cryptococcus neoformans)	MFC (Cryptococcus neoformans)	MIC (Cryptococcus neoformans)	also measured
COC(=O)[C@H](CCCNC(=N)N)NC(=O)[C@H](Cc1c[nH]c(-c2ccc(-c3ccccc3)cc2)n1)NC(=O)OC(C)(C)C	> 2	> 2	> 2	> 2	> 2	> 10 µg/mL	> 10 µg/mL	> 10 µg/mL	> 10 µg/mL	> 10 µg/mL	> 10 µg/mL	inactive	inactive	inactive	inactive	inactive	4.91 µg/mL (≈ 8.5 µM)	–	–	–	selectivity ratio [6]: > 2; MFC (Cryptococcus neoformans; [9]): 10 µg/mL (≈ 17.3 µM); MIC (Cryptococcus neoformans; [9]): 10 µg/mL (≈ 17.3 µM)
COC(=O)[C@H](Cc1c[nH]c(-c2ccccc2)n1)NC(=O)[C@@H](N)Cc1c[nH]c2ccccc12	> 1.3	> 1.3	> 1.3	> 1.3	> 1.3	> 10 µg/mL	> 10 µg/mL	> 10 µg/mL	> 10 µg/mL	> 10 µg/mL	> 10 µg/mL	inactive	inactive	inactive	inactive	inactive	7.97 µg/mL (≈ 18.5 µM)	–	–	–	selectivity ratio [6]: > 1.3; MFC (Cryptococcus neoformans; [9]): 20 µg/mL (≈ 46.4 µM); MIC (Cryptococcus neoformans; [9]): 20 µg/mL (≈ 46.4 µM)
COC(=O)[C@H](CCCNC(=N)N)NC(=O)[C@@H](N)Cc1c[nH]c(-c2cccc3ccccc23)n1	> 7.3	> 7.3	> 7.3	> 7.3	> 7.3	> 10 µg/mL	> 10 µg/mL	> 10 µg/mL	> 10 µg/mL	> 10 µg/mL	> 10 µg/mL	inactive	inactive	inactive	inactive	inactive	1.38 µg/mL (≈ 3.06 µM)	–	–	–	selectivity ratio [6]: > 7.3; MFC (Cryptococcus neoformans; [9]): 2.5 µg/mL (≈ 5.54 µM); MIC (Cryptococcus neoformans; [9]): 2.5 µg/mL (≈ 5.54 µM)
CC(C)(C)OC(=O)N[C@@H](Cc1c[nH]c2ccccc12)C(=O)N[C@@H](Cc1c[nH]c(-c2ccc(C(C)(C)C)cc2)n1)C(=O)NCc1ccccc1	–	–	–	–	–	> 10 µg/mL	> 10 µg/mL	> 10 µg/mL	> 10 µg/mL	> 10 µg/mL	> 10 µg/mL	inactive	inactive	inactive	inactive	inactive	–	Not Active	inactive	inactive	IC50 (Staphylococcus aureus [7]): Not Active; MBC (Staphylococcus aureus [7]): inactive; MIC (Staphylococcus aureus [7]): inactive; IC50 (Staphylococcus aureus [8]): 10.2 µg/mL (≈ 15.3 µM); MBC (Staphylococcus aureus [8]): inactive; MIC (Staphylococcus aureus [8]): inactive
COC(=O)[C@H](Cc1c[nH]c(-c2ccc(-c3ccccc3)cc2)n1)NC(=O)[C@H](Cc1c[nH]c2ccccc12)NC(=O)OC(C)(C)C	–	–	–	–	–	> 10 µg/mL	> 10 µg/mL	> 10 µg/mL	> 10 µg/mL	> 10 µg/mL	> 10 µg/mL	inactive	inactive	inactive	inactive	inactive	–	Not Active	inactive	inactive	IC50 (Staphylococcus aureus [7]): Not Active; MBC (Staphylococcus aureus [7]): inactive; MIC (Staphylococcus aureus [7]): inactive; IC50 (Staphylococcus aureus [8]): 19 µg/mL (≈ 31.2 µM); MBC (Staphylococcus aureus [8]): inactive; MIC (Staphylococcus aureus [8]): inactive
COC(=O)[C@H](Cc1c[nH]c(-c2ccc(C(C)(C)C)cc2)n1)NC(=O)[C@H](Cc1c[nH]c2ccccc12)NC(=O)OC(C)(C)C	–	–	–	–	–	> 10 µg/mL	> 10 µg/mL	> 10 µg/mL	> 10 µg/mL	> 10 µg/mL	> 10 µg/mL	inactive	inactive	inactive	inactive	inactive	18.7 µg/mL (≈ 31.8 µM)	–	inactive	inactive	IC50 (Staphylococcus aureus [7]): Not Active; MBC (Staphylococcus aureus [7]): inactive; MIC (Staphylococcus aureus [7]): inactive; IC50 (Staphylococcus aureus [8]): 15.1 µg/mL (≈ 25.6 µM); MBC (Staphylococcus aureus [8]): inactive; MIC (Staphylococcus aureus [8]): inactive
CC(C)(C)OC(=O)N[C@@H](Cc1c[nH]c2ccccc12)C(=O)N[C@@H](Cc1c[nH]cn1)C(=O)NCc1ccccc1 (Boc-Trp-His-NHBn)	–	–	–	–	–	> 10 µg/mL	> 10 µg/mL	> 10 µg/mL	> 10 µg/mL	> 10 µg/mL	> 10 µg/mL	inactive	inactive	inactive	inactive	inactive	–	Not Active	inactive	inactive	–
COC(=O)[C@H](CCCNC(=N)N)NC(=O)[C@H](Cc1c[nH]c(-c2ccccc2)n1)NC(=O)OC(C)(C)C	–	–	–	–	–	> 10 µg/mL	> 10 µg/mL	> 10 µg/mL	> 10 µg/mL	> 10 µg/mL	> 10 µg/mL	inactive	inactive	inactive	inactive	inactive	16.6 µg/mL (≈ 33.1 µM)	–	inactive	inactive	–
COc1ccc(-c2nc(C[C@H](NC(=O)[C@H](Cc3c[nH]c4ccccc34)NC(=O)OC(C)(C)C)C(=O)NCc3ccccc3)c[nH]2)cc1	–	–	–	–	–	> 10 µg/mL	> 10 µg/mL	> 10 µg/mL	> 10 µg/mL	> 10 µg/mL	> 10 µg/mL	inactive	inactive	inactive	inactive	inactive	–	Not Active	inactive	inactive	–

Reference: ChEMBL document CHEMBL3132745, “Synthesis and Antimicrobial Activities of His(2-aryl)-Arg and Trp-His(2-aryl) Classes of Dipeptidomimetics” (Medchemcomm, 2014)
